According to publication PMC2900318 (Bioorganic & medicinal chemistry letters, 2009):
Converted amounts (≈) assume the structure as drawn.

Key:
[1] = target: T1, human sEH (Homo sapiens, UniProt P34913); test: Inhibition of human sEH, kinetic fluorescent assay; assay type: biochemical; details: for Fold better inhibitory activity against sEH: salicylic acids vs benzoic acids 14 and 15, respectively
T1 sequence (P34913 1-555): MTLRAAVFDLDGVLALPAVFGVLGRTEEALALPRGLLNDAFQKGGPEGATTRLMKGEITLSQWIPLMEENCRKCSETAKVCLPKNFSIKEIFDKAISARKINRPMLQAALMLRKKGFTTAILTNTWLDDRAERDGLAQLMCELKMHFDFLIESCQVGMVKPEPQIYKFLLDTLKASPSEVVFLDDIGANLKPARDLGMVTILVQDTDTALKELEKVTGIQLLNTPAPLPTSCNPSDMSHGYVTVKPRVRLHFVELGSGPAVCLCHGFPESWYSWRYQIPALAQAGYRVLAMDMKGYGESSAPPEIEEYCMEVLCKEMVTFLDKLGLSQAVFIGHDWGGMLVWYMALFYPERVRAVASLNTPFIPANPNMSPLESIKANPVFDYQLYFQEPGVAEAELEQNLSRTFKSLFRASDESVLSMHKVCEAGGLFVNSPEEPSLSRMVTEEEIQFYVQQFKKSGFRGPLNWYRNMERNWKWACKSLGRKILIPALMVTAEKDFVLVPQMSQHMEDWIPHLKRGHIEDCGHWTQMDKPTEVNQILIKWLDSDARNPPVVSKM

[2] = In vitro stability with human liver S9 incubation with or without NADPH; assay type: in vitro ADME; details: for Parent compound remaining after the reaction / Level of the corresponding acid metabolite: human hepatic S9, 60 min; for Parent compound remaining after the reaction: with or without NADPH; for Level of the corresponding acid metabolite: metabolites 15 and 27, respectively
[3] = Chemical stability; assay type: physicochemical; details: 40 mM NaOH; 22 °C
Procedure, shortened: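 The test compound was incubated in alkaline solution (40 mM NaOH) at 22 °C. Hydrolysis was followed over time as conversion to the corresponding phenol.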

[4] = Octanol/buffer partition, experimental logP; assay type: physicochemical; details: for Concentration in buffer: 0.1 M sodium phosphate buffer (pH 7.4) vs buffer saturated 1-octanol; for Concentration in octanol: buffer saturated 1-octanol vs 0.1 M sodium phosphate buffer (pH 7.4)
[5] = Solubility in water; assay type: physicochemical
[6] = Blood levels after oral administration to dog; assay type: in vivo; details: oral gavage 0.3 mg/kg in tri-olein rich oil
Procedure, shortened: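 Dogs received the test compound as a single oral gavage dose of 0.3 mg/kg in tri-olein rich oil. Blood concentrations were followed over time to give concentration–time profiles.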

[7] = target: T2, COX-2 (Homo sapiens, UniProt P35354); test: COX-2 fluorescent inhibitor screening assay kit; assay type: biochemical; details: at 10 μM
T2 sequence (P35354 18-604): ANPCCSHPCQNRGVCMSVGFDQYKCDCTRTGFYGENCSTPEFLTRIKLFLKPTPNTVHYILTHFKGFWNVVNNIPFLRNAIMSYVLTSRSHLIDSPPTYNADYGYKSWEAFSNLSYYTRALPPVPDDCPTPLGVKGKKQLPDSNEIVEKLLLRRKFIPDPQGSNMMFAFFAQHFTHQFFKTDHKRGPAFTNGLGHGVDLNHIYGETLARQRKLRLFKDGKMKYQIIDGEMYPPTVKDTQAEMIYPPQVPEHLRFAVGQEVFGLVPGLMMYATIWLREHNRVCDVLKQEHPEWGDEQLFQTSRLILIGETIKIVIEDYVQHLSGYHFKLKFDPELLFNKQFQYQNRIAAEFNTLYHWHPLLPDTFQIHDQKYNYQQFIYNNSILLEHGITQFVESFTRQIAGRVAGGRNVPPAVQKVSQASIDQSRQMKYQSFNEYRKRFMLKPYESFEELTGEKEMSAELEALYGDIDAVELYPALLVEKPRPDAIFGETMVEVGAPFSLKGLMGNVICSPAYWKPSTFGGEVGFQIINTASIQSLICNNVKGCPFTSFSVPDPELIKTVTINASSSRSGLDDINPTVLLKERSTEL

[8] = target: T3, COX-1 (Ovis aries, UniProt P05979); test: COX-1 fluorescent inhibitor screening assay kit; assay type: biochemical; details: at 10 μM
T3 sequence (P05979 25-600): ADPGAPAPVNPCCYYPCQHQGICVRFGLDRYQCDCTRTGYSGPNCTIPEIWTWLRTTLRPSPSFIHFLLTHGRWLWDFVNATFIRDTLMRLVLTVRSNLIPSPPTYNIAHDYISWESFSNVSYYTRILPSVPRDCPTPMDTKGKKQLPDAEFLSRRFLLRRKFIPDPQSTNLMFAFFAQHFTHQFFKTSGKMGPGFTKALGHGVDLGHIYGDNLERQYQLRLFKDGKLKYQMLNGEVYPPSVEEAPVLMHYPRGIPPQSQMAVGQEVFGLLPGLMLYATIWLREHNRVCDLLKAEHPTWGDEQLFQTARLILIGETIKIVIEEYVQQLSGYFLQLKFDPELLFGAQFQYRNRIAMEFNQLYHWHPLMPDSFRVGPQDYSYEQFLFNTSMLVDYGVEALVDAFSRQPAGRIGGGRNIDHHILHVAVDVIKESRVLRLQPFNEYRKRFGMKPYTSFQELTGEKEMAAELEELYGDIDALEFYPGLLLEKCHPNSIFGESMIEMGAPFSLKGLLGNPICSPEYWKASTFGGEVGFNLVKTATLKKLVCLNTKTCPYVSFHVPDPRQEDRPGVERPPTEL

[9] = target: T1, human sEH; details: statement in words; cited from earlier work

O=C(Nc1ccccc1O)NC12CC3CC(CC(C3)C1)C2 [Compound 2]
Fold reduction of inhibitory potency against human sEH ([1]; ortho hydroxy vs non-functionalized compound 1 / meta, para isomers): roughly 10 fold

CC(=O)Oc1ccc(NC(=O)NC23CC4CC(CC(C4)C2)C3)cc1 [Compound 10]
Hydrolysis to the corresponding phenol 4 ([2]; human hepatic S9, in an hour): hydrolyzed completely
Time to complete conversion to the corresponding phenol 4 [3]: less than 15 min

O=C(Nc1ccc(OC(=O)c2ccccc2)cc1)NC12CC3CC(CC(C3)C1)C2 [Compound 11]
Parent compound remaining after the reaction [2]: 30%
Time to complete conversion to the corresponding phenol 4 [3]: less than 15 min

COC(=O)c1ccc(NC(=O)NC23CC4CC(CC(C4)C2)C3)cc1 [Compound 13]
Parent compound remaining after the reaction [2]: ≥ 90%
Level of the corresponding acid metabolite [2]: below the limit of detection
Concentration in buffer [4]: <0.3 µM
Concentration in octanol [4]: 2445 µM

O=C(Nc1ccc(C(=O)O)cc1)NC12CC3CC(CC(C3)C1)C2 [Compound 15]
Fold less active towards sEH ([1]; vs un-substituted phenyl 1 or the corresponding ester 13): 83 fold

O=C(Nc1cccc(C(=O)N2CCC(N3CCOCC3)CC2)c1)NC12CC3CC(CC(C3)C1)C2 [Compound 17]
solubility ([5]; sodium phosphate buffer, pH 7.4): 10000 µg/mL (≈ 21.4 mM)
Concentration in octanol [4]: 2720 µM

O=C(Nc1ccc(O)c(C(=O)O)c1)NC12CC3CC(CC(C3)C1)C2 [Compound 25]
Fold better inhibitory activity against sEH [1]: 3 fold

COC(=O)c1cc(NC(=O)NC23CC4CC(CC(C4)C2)C3)ccc1O [Compound 26]
Fold increase in metabolic stability ([2]; human liver S9, compared to 12): 10 fold

O=C(Nc1ccc(C(=O)O)c(O)c1)NC12CC3CC(CC(C3)C1)C2 [Compound 27]
Blood concentration [6]: no 27 was detected
Fold better inhibitory activity against sEH [1]: 20 fold
Fold more soluble in water ([5]; compared to 17 (so in the source)): 20 fold
Concentration in buffer [4]: 39 µM
Concentration in octanol [4]: 1641 µM

COC(=O)c1ccc(NC(=O)NC23CC4CC(CC(C4)C2)C3)cc1O [Compound 28]
Inhibition of COX-2 [7]: not able to show any inhibition
Parent compound remaining after the reaction [2]: ≥ 90%
Level of the corresponding acid metabolite [2]: below the limit of detection
Blood concentration [6]: higher than that of the classical sEH inhibitor AUDA
IC50 [1]: ~3 nM
Inhibition of COX-1 [8]: not able to show any inhibition
Concentration in buffer [4]: <0.3 µM
Concentration in octanol [4]: 3886 µM

O=C(NC12CC3CC(CC(C3)C1)C2)NC12CC3CC(CC(C3)C1)C2 [N,N′-bisadamantyl urea]
Inhibition towards sEH [9]: strong inhibition
